Measurements: paper PMC2757082 (Biopolymers, 2009)
Several values for one entry are separate records, joined by “and”; a condition that tells them apart may be missing. Equal entries are not always repeated. Where two headings read alike, the source gives them in different places.

Tests used:
Format in all cases: biochemical
[1] = target: F1Fo-ATPase from E. coli in liposomes (Escherichia coli, UniProt P0ABB4)
[2] = target: T1, F1Fo-ATPase in bovine SMPs (Bos taurus, UniProt P00829); assay: Bovine SMP ATP synthesis steady-state kinetic assay; conditions: for Ki: Bovine, ±SE
Outline: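 ATP synthesis by bovine heart SMPs was read by coupling ATP production to NADP⁺ reduction at varied ADP (1.875–1200 μM). SMPs were preincubated 5 min with aurovertin (1% DMSO final) or DMSO control before substrate or coupling reagents. Apparent parameters came from Michaelis-Menten fits at each inhibitor level, with secondary plots fit by eqs 2–4. 3D fits of velocity against MgADP and inhibitor used eq 6 (mixed inhibition model).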

[3] = target: T1, F1Fo-ATPase in bovine SMPs; assay: Bovine SMP ATP hydrolysis steady-state kinetic assay; conditions: for Vmax2 (maximal catalytic rate of ESI complex) / Ki: Bovine, ±SE
[4] = target: E. coli membrane F1Fo-ATPase (Escherichia coli, UniProt P0ABB4); assay: E. coli everted membrane ATP hydrolysis steady-state kinetic assay
Outline: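 Everted membrane vesicles came from E. coli strain LE392 and were used at 33 μg mL⁻¹, with 5 mM KCN to block chemiosmotic phosphorylation. ATP hydrolysis was read by the NADH-coupled assay, with aurovertin at 1% DMSO final. Michaelis-Menten fits of initial velocity gave apparent kinetic parameters at each inhibitor concentration. Secondary plots were fit with eqs 2–4, assuming residual catalytic activity at saturating inhibitor.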

[5] = HMM-based FRET level assignment, presence of aurovertin
[6] = aurovertin and ATP, Gaussian fit
[7] = bovine, synthesis vs hydrolysis

Sequence of F1Fo-ATPase from E. coli in liposomes (P0ABB4 2-460 limits assumed): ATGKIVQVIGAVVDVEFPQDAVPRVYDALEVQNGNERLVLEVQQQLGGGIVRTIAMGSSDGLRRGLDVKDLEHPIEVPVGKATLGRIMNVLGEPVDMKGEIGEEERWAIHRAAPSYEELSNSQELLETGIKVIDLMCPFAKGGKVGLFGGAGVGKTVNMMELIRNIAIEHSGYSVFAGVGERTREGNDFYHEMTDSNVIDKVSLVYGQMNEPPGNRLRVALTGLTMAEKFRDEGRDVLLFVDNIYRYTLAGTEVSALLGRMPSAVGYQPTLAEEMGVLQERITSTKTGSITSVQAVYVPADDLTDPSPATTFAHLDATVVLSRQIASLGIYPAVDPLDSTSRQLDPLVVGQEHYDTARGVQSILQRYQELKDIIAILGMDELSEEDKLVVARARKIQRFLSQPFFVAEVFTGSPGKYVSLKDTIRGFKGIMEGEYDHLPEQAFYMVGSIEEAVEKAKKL

## CC[C@H]1O[C@]2(C)[C@H](OC(C)=O)[C@@]1(C)O[C@@H](/C=C/C=C/C=C/c1oc(=O)cc(OC)c1C)[C@@H]2O [aurovertin, Aurovertin B]
[1]; 20 μM drug, 1 mM ATP
  remaining activity (turnover ratio in presence and absence of aurovertin): about 60%
[1]; [5]
  dwell time decay component τ: 28 ± 11 ms
  dwell time rise time τ: 16 ± 8 ms
[1]; [6]
  proximity factor P maximum, H level: 0.75
  proximity factor P maximum, L level: 0.31
  proximity factor P maximum, M level: 0.51
[1]; saturating (20 μM) aurovertin, of 3685 marked photon bursts
  fraction of F1Fo-ATPases showing stepwise changing FRET levels: 10.4%
[2]; ATP synthesis
  enzyme activity at saturating substrate and inhibitor concentrations: inactive
[2]; ATP synthesis, bovine SMPs
  increase in the value of the apparent Km: > 2 fold
[2]; bovine SMPs
  mechanism of inhibition of ATP synthesis: mixed inhibitor
[2]; [7]
  decrease of Ki(E) during ATP synthesis versus hydrolysis: 60 fold
  decrease of Ki(ES) during ATP synthesis versus hydrolysis: 5 fold
[2]; read-out: Ki(E), ATP synthesis, 3D fit eq 6, n(E)=1, n(ES)=1
  Ki: 13 ± 4 nM
[2]; read-out: Ki(E), ATP synthesis, 3D fit eq 6, n(E)=2, n(ES)=1
  Ki: 16 ± 2 nM
[2]; read-out: Ki(ES), ATP synthesis, 3D fit eq 6, n(E)=1, n(ES)=1
  Ki: 22 ± 3 nM
[2]; read-out: Ki(ES), ATP synthesis, 3D fit eq 6, n(E)=2, n(ES)=1
  Ki: 25 ± 4 nM
[3]; ATP hydrolysis, saturating aurovertin concentrations
  increase of the value of Vmax/Km: 50%
[3]; ATP hydrolysis, 3D fit eq 5, n(E)=1, n(ES)=1
  Vmax2 (maximal catalytic rate of ESI complex): 0.23 ± 0.01 µmol/min/mg
[3]; ATP hydrolysis, 3D fit eq 5, n(E)=2, n(ES)=1
  Vmax2 (maximal catalytic rate of ESI complex): 0.22 ± 0.01 µmol/min/mg
[3]; bovine SMPs
  mechanism of inhibition of ATP hydrolysis: mixed mechanism of inhibition
[3]; read-out: Ki(E), ATP hydrolysis, 3D fit eq 5, n(E)=1, n(ES)=1
  Ki: 820 ± 250 nM
[3]; read-out: Ki(E), ATP hydrolysis, 3D fit eq 5, n(E)=2, n(ES)=1
  Ki: 960 ± 250 nM
[3]; read-out: Ki(ES), ATP hydrolysis, 3D fit eq 5, n(E)=1, n(ES)=1
  Ki: 119 ± 17 nM
[3]; read-out: Ki(ES), ATP hydrolysis, 3D fit eq 5, n(E)=2, n(ES)=1
  Ki: 120 ± 17 nM
[3]; saturating aurovertin, fit eq 2-4, n=1
  decrease of the value of Vmax for catalysis of ATP hydrolysis: ~ 2.5 fold
[4]; E. coli, 3D fit eq 5, n(E)=2, n(ES)=1, ±SE
  Vmax2 (maximal catalytic rate of ESI complex): 0.06 ± 0.01 µmol/min/mg
[4]; everted E. coli membranes, eq 5 fit
  residual activity at saturating aurovertin: ~ 20% and 20%
[4]; read-out: Ki(E), E. coli, 3D fit eq 5, n(E)=2, n(ES)=1, ±SE
  Ki: 430 ± 70 nM
[4]; read-out: Ki(ES), E. coli, 3D fit eq 5, n(E)=2, n(ES)=1, ±SE
  Ki: 150 ± 20 nM
